Converted amounts (≈) assume the structure as drawn.
Test system: Mycobacterium tuberculosis
Experiment: Activity against Mycobacterium tuberculosis (H37Rv) using the standard BACTEC radiometric growth assay
Format: functional
In short: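 BACTEC radiometric MIC against M. tuberculosis H37Rv. Compounds in DMSO (1 mg/mL stock), final 50, 25, 12.5, 6.25, 3.0, 1.5 µg/mL. Inoculum 0.1 mL of a 1.0 McFarland suspension. Controls: DMSO direct control and 1:100 organism dilution. Incubated 37 °C, growth index read daily until the 1:100 control reached 30. MIC = lowest concentration with 1-day GI change below the 1:100 control.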

[1] = Mycobacterium tuberculosis, read-out: MIC

| SMILES | MIC [1] [µg/mL] | MIC [µg/mL] |
| --- | --- | --- |
| CCCCCCCC[S+]([O-])CC(=O)OC (stereo unspecified) | 12.5 (≈ 53.3 µM) | – |
| CC(C)CCCC(C)CCS(=O)(=O)CC(N)=O (stereo unspecified) | 6.25 (≈ 23.7 µM) | – |
| CCCCCCCCS(=O)(=O)NS(C)(=O)=O | > 25 | – |
| CCCCCCS(=O)(=O)CC(N)=O | > 50 | – |
| NC(=O)CS(=O)(=O)CCCCc1ccccc1 | > 25 | – |
| CCCCCCCCCCP(=O)([O-])CC(N)=O.[K+] | > 50 | – |
| CCCCCCCCCCS(=O)(=O)CCC(N)=O | > 25 | – |
| CCCCCCCCS(=O)(=O)CC(N)=O | 6.25 (≈ 26.6 µM) | – |
| CCCCCCCCS(=O)(=O)CC(=O)O | > 25 | – |
| CCCCCCCCCC[S+]([O-])CC(N)=O (stereo unspecified) | 6.25 (≈ 25.3 µM) | – |
| CCCCCCCCCCCCCCCCCCS(=O)(=O)CC(N)=O | > 50 | – |
| CCCCCCCC[S+]([O-])CC(=O)OCc1ccccc1 (stereo unspecified) | 6.25 (≈ 20.1 µM) | – |
| CCCCCCCCS(=O)(=O)NS(N)(=O)=O | > 25 | – |
| CCCCCCCCS(=O)(=O)CC(=O)OCc1ccccc1 | 12.5 (≈ 38.3 µM) | – |
| CCCCCCCCS(=O)(=O)NC(N)=O | > 25 | – |
| CCCCCCCCCCS(=O)(=O)C(C)C(N)=O (stereo unspecified) | > 25 | – |
| CCCCCCC/C=C/S(=O)(=O)CC(N)=O | 12.5 (≈ 50.5 µM) | – |
| CCCCCCCCCCS(=O)(=O)CC(N)=O | 1.5 (≈ 5.69 µM) | – |
| CCOCCOCCS(=O)(=O)CC(N)=O | > 25 | – |
| NC(=O)CS(=O)(=O)CCCCCCc1ccccc1 | 12.5 (≈ 44.1 µM) | – |
| CCCCCCCS(=O)(=O)CC(N)=O | > 25 | – |

| SMILES | MIC [1] [µg/mL] | MIC [µg/mL] |
| --- | --- | --- |
| CCCCCCCCCCOCC(N)=O | > 25 | – |
| CCCCCCCCCCCCS(=O)(=O)CC(N)=O | 12.5 (≈ 42.9 µM) | – |
| CCCCCCCCC[S@@+]([O-])CC(N)=O | 25 (≈ 107 µM) | – |
| NC(=O)CS(=O)(=O)CCCCCc1ccccc1 | 12.5 (≈ 46.4 µM) | – |
| CCCCCCCCS(=O)(=O)CC(=O)OC | > 25 | – |
| CCCCCCCCCS(=O)(=O)CC(N)=O | 3 (≈ 12 µM) | – |
| CC(C)CCCCCCCS(=O)(=O)CC(N)=O | 1.5 (≈ 5.69 µM) | – |
| CCCCCCC/C=C\S(=O)(=O)CC(N)=O | 12.5 (≈ 50.5 µM) | – |
| CCCCCCCCCCSCC(N)=O | 25 (≈ 108 µM) | – |
| CCCCCCCCC[S+]([O-])CC(=O)OC (racemic) | > 25 | – |
| CCCCCCCCC[S+]([O-])CC(N)=O (racemic) | 25 (≈ 107 µM) | – |
| CCCCCCCCC[S+]([O-])CC(=O)OC (single isomer, unassigned) | > 25 | – |
| CCCCCCCCC[S+]([O-])CC(N)=O (single isomer, unassigned) | – | 25 (≈ 107 µM) |
| C/C=C/C/C=C/CCC(=O)[C@H]1O[C@H]1C(N)=O [CERULENIN] | 1.5 (≈ 6.72 µM) | – |
| CC[C@@H](CO)NCCN[C@@H](CC)CO [ETHAMBUTOL] | 2 (≈ 9.79 µM) | – |
| NNC(=O)c1ccncc1 [ISONIAZID] | 0.1 (≈ 0.729 µM) | – |
| NC(=O)c1cnccn1 [PYRAZINAMIDE] | 100 (≈ 812 µM) | – |
| CO[C@H]1/C=C/O[C@@]2(C)Oc3c(C)c(O)c4c(O)c(c(/C=N/N5CCN(C)CC5)c(O)c4c3C2=O)NC(=O)/C(C)=C\C=C\[C@H](C)[C@H](O)[C@@H](C)[C@@H](O)[C@@H](C)[C@H](OC(C)=O)[C@@H]1C [RIFAMPIN] | 2 (≈ 2.43 µM) | – |
| CN[C@@H]1[C@H](O[C@H]2[C@H](O[C@H]3[C@H](O)[C@@H](O)[C@H](N=C(N)N)[C@@H](O)[C@@H]3N=C(N)N)O[C@@H](C)[C@]2(O)C=O)O[C@@H](CO)[C@H](O)[C@H]1O [STREPTOMYCIN] | 2 (≈ 3.44 µM) | – |
| C=C/C(C)=C/[C@@]1(C)SC(=O)C(C)=C1O [THIOLACTOMYCIN] | 25 (≈ 119 µM) | – |

Reference: ChEMBL document CHEMBL1133632, “A new class of antituberculosis agents” (2000)
